ChEMBL document CHEMBL3259693, “Multitarget drug discovery for tuberculosis and other infectious diseases” (J Med Chem, 2014)
≈ marks a conversion by molar mass, not a printed value. Calls of active or inactive are those of the source. The rule behind the calls is not given here.

Experiments:
[1] = tested on: Mycolicibacterium smegmatis; test: Inhibition of respiration in Mycobacterium smegmatis after 5 mins by methylene blue reduction assay in presence of NADH; assay type: functional, organism-based
[2] = tested on: Mycobacterium tuberculosis; test: microbe, parasite or virus in culture; assay type: functional; conditions: ATCC 27294
[3] = tested on: Escherichia coli; test: Induction of collapse in deltapH in Escherichia coli inverted membrane vesicles by 31P NMR spectroscopy; assay type: functional, organism-based
[4] = tested on: Plasmodium falciparum; test: Antimicrobial activity against Plasmodium falciparum 3D7 by intraerythrocytic assay; assay type: functional, organism-based
[5] = tested on: MCF7; test: Cytotoxicity against human MCF7 cells assessed as growth inhibition by MTT assay; assay type: cell-based
[6] = tested on: Mycolicibacterium smegmatis; test: Disruption of membrane potential in Mycobacterium smegmatis by DisC3(5) probe-based fluorescence spectrophotometry; assay type: functional, organism-based
[7] = Inhibition of Escherichia coli N-terminal strep-tagged MenA expressed in Escherichia coli C43 (DE3) assessed as demethylmenaquinone-3 formation after 30 mins by HPLC analysis
[8] = tested on: Mycolicibacterium smegmatis; test: microbe, parasite or virus in culture; assay type: functional; conditions: ATCC 700084
[9] = tested on: Mycolicibacterium smegmatis; test: Induction of collapse in deltapH in Mycobacterium smegmatis inverted membrane vesicles at 30 to 150 uM by 31P NMR spectroscopy; assay type: functional
[10] = tested on: Bacillus subtilis; test: Antimicrobial activity against Bacillus subtilis subsp. subtilis ATCC 6051 after 12 to 16 hrs by microbroth dilution method; assay type: functional, organism-based
[11] = tested on: Escherichia coli; test: microbe, parasite or virus in culture; assay type: functional, organism-based; conditions: ATCC 29425, 3 h
[12] = tested on: Candida albicans; test: Antimicrobial activity against Candida albicans CAI-4; assay type: functional, organism-based
[13] = tested on: Staphylococcus aureus; test: Antimicrobial activity against methicillin-resistant Staphylococcus aureus USA300; assay type: functional
[14] = tested on: Saccharomyces cerevisiae; test: Antimicrobial activity against Saccharomyces cerevisiae ATCC 208352 after 48 hrs by microbroth dilution method; assay type: functional, organism-based; conditions: ATCC 208352, 48 h
[15] = Therapeutic index, ratio of IC50 for human MCF7 cells to IC50 for Plasmodium falciparum 3D7; assay type: cell-based; conditions: MCF7 cells versus Plasmodium falciparum 3D7, read-out: Ratio IC50
[16] = Therapeutic index, ratio of IC50 for human MCF7 cells to MIC for Mycobacterium tuberculosis ATCC 27294; assay type: cell-based; conditions: MCF7 cells versus Mycobacterium tuberculosis ATCC 27294, read-out: TI
[17] = tested on: Mycolicibacterium smegmatis; conditions: at 40 to 120 µM
[18] = molecular target: T1, Squalene synthase (Homo sapiens, UniProt P37268); test: Inhibition of human SQS
T1 sequence (P37268 whole entry): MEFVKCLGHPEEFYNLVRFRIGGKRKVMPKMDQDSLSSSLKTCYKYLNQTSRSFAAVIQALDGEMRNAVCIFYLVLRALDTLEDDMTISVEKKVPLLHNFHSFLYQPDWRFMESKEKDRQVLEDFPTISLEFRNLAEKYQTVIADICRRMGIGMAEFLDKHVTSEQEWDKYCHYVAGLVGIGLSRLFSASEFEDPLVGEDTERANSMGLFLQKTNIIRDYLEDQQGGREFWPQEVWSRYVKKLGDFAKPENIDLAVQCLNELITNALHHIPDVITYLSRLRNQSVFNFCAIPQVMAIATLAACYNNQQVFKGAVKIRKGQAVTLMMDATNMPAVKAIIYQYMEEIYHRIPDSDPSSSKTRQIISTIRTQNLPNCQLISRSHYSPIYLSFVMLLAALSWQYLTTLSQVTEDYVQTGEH

[19] = tested on: Escherichia coli; test: Ratio of IC50 for Escherichia coli ATCC 29425 in presence of 10% fetal bovine serum to IC50 for Escherichia coli ATCC 29425; assay type: functional
How it was run: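 E. coli broth microdilution in LB. Culture was grown to OD600 ~0.4, diluted 500-fold, and exposed to compound from 0.3 mM, 2× serially diluted to 292 nM. Plates ran 3 h at 37 °C with or without 10% FBS. Viability was read by MTT at 570 nm, and IC50 was obtained by non-linear regression.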

[20] = molecular target: T2, 4,4'-diapophytoene synthase (Staphylococcus aureus, UniProt A9JQL9); test: Inhibition of Staphylococcus aureus CrtM
T2 sequence (A9JQL9 whole entry): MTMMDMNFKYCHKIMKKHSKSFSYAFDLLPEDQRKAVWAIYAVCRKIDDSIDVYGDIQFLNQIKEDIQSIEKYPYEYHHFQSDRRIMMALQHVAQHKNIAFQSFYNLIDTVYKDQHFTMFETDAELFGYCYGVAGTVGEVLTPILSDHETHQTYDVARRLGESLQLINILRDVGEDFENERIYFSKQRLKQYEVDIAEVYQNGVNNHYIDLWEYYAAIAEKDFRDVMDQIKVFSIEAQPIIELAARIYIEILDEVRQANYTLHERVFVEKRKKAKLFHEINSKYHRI

[21] = Inhibition of Mycobacterium smegmatis MenG using radiolabeled S-adenosylmethionine as substrate after 1 hr by liquid scintillation counting analysis; parameters: species or system Mycolicibacterium smegmatis
[22] = Inhibition of Mycobacterium smegmatis MenA; parameters: species or system Mycolicibacterium smegmatis
[23] = tested on: Mycolicibacterium smegmatis; test: Antimicrobial activity against Mycobacterium smegmatis after 10 hrs; assay type: functional
[24] = tested on: Mycobacterium tuberculosis; test: Antimicrobial activity against Mycobacterium tuberculosis after 7 to 21 days by microdilution method; assay type: functional

Compound	IC50 [1] [µM]	MIC [2] [µM]	IC50 [3] [µM]	IC50 [4] [µM]	IC50 [5] [µM]	IC50 [6] [µM]	IC50 [7] [µM]	MIC [8] [µM]	IC50 [10] [µM]	IC50 [11] [µM]	IC50 [12] [µM]	MIC [13] [µM]	IC50 [14] [µM]	other results
CC(C)=CCC/C(C)=C/CNC(=O)COC1C2CC3CC(C2)CC1C3 (stereo unspecified)	330	2.2 (≈ 0.76 µg/mL)	12	18	35	150	5.8	18 (≈ 6.22 µg/mL)	–	–	–	–	–	–
CC(C)[C@@H]1NC(=O)[C@H](C)OC(=O)[C@@H](C(C)C)NC(=O)[C@@H](C(C)C)OC(=O)[C@H](C(C)C)NC(=O)[C@H](C)OC(=O)[C@@H](C(C)C)NC(=O)[C@@H](C(C)C)OC(=O)[C@H](C(C)C)NC(=O)[C@H](C)OC(=O)[C@@H](C(C)C)NC(=O)[C@@H](C(C)C)OC1=O	–	–	–	–	–	–	–	–	–	–	–	–	–	Activity [9]: inactive
CC(C)=CCC/C(C)=C/CNCCCOC1C2CC3CC(C2)CC1C3 (stereo unspecified)	4.8	4.6 (≈ 1.59 µg/mL)	1.1	2.4	9.8	50	1.9	18 (≈ 6.22 µg/mL)	8.7	6.7	19	23 (≈ 7.95 µg/mL)	7.8	–
N#CC(C#N)=NNc1cccc(Cl)c1	–	–	–	–	–	–	–	–	–	–	–	–	–	Activity [9]: Active
CC(C)=CCC/C(C)=C/COCC(=O)NC1C2CC3CC(C2)CC1C3 (stereo unspecified)	280	34 (≈ 11.7 µg/mL)	7.4	11	27	150	16	72 (≈ 24.9 µg/mL)	49	–	–	–	–	–
CC(C)=CCC/C(C)=C/CNCCOC(C)(C)C	9500	24 (≈ 6.08 µg/mL)	4.7	13	178	150	4.6	198 (≈ 50.2 µg/mL)	–	–	–	–	174	–
CC(C)=CCC/C(C)=C/CNCCOC1C2CC3CC(C2)CC1C3 (stereo unspecified)	0.5	0.06 (≈ 0.0199 µg/mL)	0.8	2.4	30	31	0.4	4.8 (≈ 1.59 µg/mL)	48	8.5	36	24 (≈ 7.96 µg/mL)	5.4	selectivity ratio [15]: 40; selectivity ratio [16]: 900; inhibition [17]: Active; IC50 [18]: 100 µM; Ratio IC50 [19]: 1.6; IC50 [20]: 100 µM; IC50 [21]: 15 µM; IC50 [22]: 4 µM
CC(C)=CCC/C(C)=C/COCCNC1C2CC3CC(C2)CC1C3 (stereo unspecified)	36	0.57 (≈ 0.189 µg/mL)	1	2.8	338	78	1.8	19 (≈ 6.3 µg/mL)	–	13	–	–	–	IC50 [18]: 100 µM; IC50 [20]: 100 µM
CC(C)=CCC/C(C)=C/CNCCOc1cccc2ccccc12	140	19 (≈ 6.15 µg/mL)	7.1	–	22	130	3.3	37 (≈ 12 µg/mL)	7.4	46	37	25 (≈ 8.09 µg/mL)	11	–
CC[C@@H](CO)NCCN[C@@H](CC)CO [ETHAMBUTOL]	–	–	–	–	–	–	–	–	–	–	–	–	–	MIC [23]: 4.9 µM (≈ 1 µg/mL); MIC [24]: 9.8 µM (≈ 2 µg/mL)
CO[C@@H]1C[C@@H](C[C@H]2CC[C@H](C)[C@H]([C@@H](C)C(=O)O)O2)O[C@]2(O[C@](C)([C@H]3CC[C@@](C)([C@@H]4O[C@@H]([C@H]5O[C@@](O)(CO)[C@H](C)C[C@@H]5C)C[C@@H]4C)O3)C[C@H]2C)[C@@H]1C	–	–	–	–	–	–	–	–	–	–	–	–	–	Activity [9]: Active
CC(C)=CCC/C(C)=C/CNCCO[C@@H]1C[C@@H]2CC[C@@]1(C)C2(C)C	0.3	0.15 (≈ 0.05 µg/mL)	0.8	–	3.9	44	3.2	4.8 (≈ 1.6 µg/mL)	5.4	36	19	24 (≈ 8.01 µg/mL)	2.7	Activity [9]: Active; Ratio IC50 [19]: 1.6; IC50 [21]: 5.7 µM; EC50 [6]: 15 µg/mL (≈ 45 µM); IC50 [22]: 8 µM
CC(C)=CCC/C(C)=C/COCCOC1C2CC3CC(C2)CC1C3 (stereo unspecified)	600	–	15	24	220	150	4.2	150 (≈ 49.9 µg/mL)	–	–	–	–	–	–
CC(C)=CCC/C(C)=C/CNCCOc1ccccc1	2500	23 (≈ 6.29 µg/mL)	–	51	23	–	4.6	44 (≈ 12 µg/mL)	62	220	74	117 (≈ 32 µg/mL)	11	–
CC(C)=CCC/C(C)=C/C[N+](C)(C)CCOC1C2CC3CC(C2)CC1C3 (stereo unspecified)	0.5	1.6	18	0.16	6.5	51	1	24	8.6	76	37	16	31	–
